Activity calls are given as the source filed them. The calls are words filed in the database; no cut-off is given here.
Key:
[1] = Selectivity index, ratio of CC50 for human RD cells to EC50 for Enterovirus D68 US/KY/14-18953 infected in human RD cells; assay type: toxicity, cell-based; details: read-out: Ratio CC50/EC50
RD = experiment: Inhibition of 2C protein in Enterovirus D68 US/KY/14-18953 infected in human RD cells assessed as reduction of VP1 expression at 1 uM measured at 9 hrs post infection by Western blot analysis; assay type: cell-based
How it was run: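 Equal protein separated and blotted to PVDF. Probed with rabbit anti-VP1 and mouse anti-GAPDH (1:3,000), HRP secondary, chemiluminescent detection. Mean of two independent experiments ± SD.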

enterovirus D68 [2] = experiment: Antiviral activity against Enterovirus D68 US/KY/14-18953 infected in human SH-SY5Y cells assessed as inhibition of virus-induced cytopathic effect incubated for 5 mins under shaking condition and measured after 3 days by neutral red dye-based photometric method; assay type: functional, organism-based; details: Enterovirus D, US/KY/14-18953, SH-SY5Y
How it was run: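 Virus at ~MOI 1 applied to SH-SY5Y cells (50% DMEM/50% F-12, 10% FBS) at ~90% confluence in DMEM/2% FBS/30 mM MgCl2 at 33 °C. Compounds added after 1 h with 1% P/S, shaken ~5 min, incubated 3 days. Viability read by neutral red uptake (A540). EC50 fitted from dose-response, triplicate.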

[3] = Selectivity index, ratio of CC50 for human A172 cells to EC50 for Enterovirus D68 US/KY/14-18953 infected in human A172 cells; assay type: toxicity, cell-based; details: read-out: Ratio CC50/EC50
How it was run: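 A172 cells kept in DMEM with 10% FBS and 1% P/S, grown to about 90% confluency, then infected at MOI about 0.3 in DMEM with 2% FBS and 30 mM MgCl2 at 33 °C. After 1 h, P/S and compounds were added. Viable cells were stained with neutral red after 3 days (A540). CC50 came from the same assay without virus. EC50 and CC50 were fitted from triplicate dose-response data, and SI = CC50/EC50.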

[4] = Selectivity index, ratio of CC50 for human RD cells to EC50 for Enterovirus D68 US/MO/14-18947 infected in human RD cells; assay type: toxicity, cell-based; details: read-out: Ratio CC50/EC50
Influenza B virus = experiment: Antiviral activity against Influenza B virus (B/Brisbane/60/2008) at 10 uM after 2 days by plaque assay; assay type: functional, organism-based
enterovirus D68 [5] = experiment: Antiviral activity against Enterovirus D68 US/KY/14-18953 infected in human A172 cells assessed as inhibition of virus-induced cytopathic effect incubated for 5 mins under shaking condition and measured after 3 days by neutral red dye-based photometric method; assay type: functional, organism-based; details: Enterovirus D, US/KY/14-18953, A 172
How it was run: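 A172 cells (DMEM, 10% FBS) grown ~90% confluent, infected with EV-D68 at ~MOI 0.3 in DMEM/2% FBS/30 mM MgCl2 and kept at 33 °C. P/S and compounds added 1 h later. Brief orbital shaking, then 3-day incubation. Neutral red staining with 540 nm absorbance. EC50 from best-fit dose-response curves in triplicate.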

enterovirus D68 [6] = experiment: Antiviral activity against Enterovirus D68 […] infected in human RD cells assessed as inhibition of virus-induced cytopathic effect incubated for 5 mins under shaking condition and measured after 3 days by neutral red dye-based photometric method; assay type: functional, organism-based; details: Enterovirus D
How it was run: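 RD cells seeded one day ahead to ~90% confluence, PBS (Mg/Ca) wash, infected at ~MOI 0.01 with EV-D68 in DMEM/2% FBS/30 mM MgCl2 at 33 °C, 5% CO2. Compounds and 1% P/S added after 1 h. Plates shaken ~5 min, held 3 days, viable cells stained with neutral red (66 µg/ml), A540 read. EC50 from dose-response fits, triplicates.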

[7] = Selectivity index, ratio of CC50 for human RD cells to EC50 for Enterovirus D68 […] infected in human RD cells; assay type: toxicity, cell-based; details: read-out: Ratio CC50/EC50
How it was run: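 RD cells in DMEM with 10% FBS were infected at about 90% confluency at MOI about 0.01, giving full CPE by 3 days, in DMEM with 2% FBS and 30 mM MgCl2 at 33 °C. Compounds and P/S were added 1 h after infection. Viability was read by neutral red uptake (A540). CC50 came from uninfected cells. Means were from triplicates, and SI = CC50/EC50.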

Compound: O=C(NCCN1CCCC1)c1cc(-c2cccs2)nc2ccccc12
- selectivity ratio [1]: 667
- inhibition (RD): Active
- EC50 (enterovirus D68 [2]): 100 nM
- selectivity ratio [3]: 1310
- selectivity ratio [4]: 667
- Activity (Influenza B virus): inactive
- EC50 (enterovirus D68 [5]): 50 nM
- EC50 (enterovirus D68 [6]): 70 nM
- selectivity ratio [7]: 571

From ChEMBL document CHEMBL4387709, “Discovery of Quinoline Analogues as Potent Antivirals against Enterovirus D68 (EV-D68)” (J Med Chem, 2019)
